High-throughput results from PubChem BioAssay.
Compounds with a hit are over-represented: about 2.5% of the library has one in this group of screens.
S100A4 MyoIIA: inhibitors of human S100A4 binding to myosin IIA peptide; P26447; inhibition, % at 10.7 µM; hit rate 0.14% among 360,000; S100A4/TAMRA-MyoIIA peptide fluorescence polarization;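 active means mean inhibition of at least 70% across replicates, with every replicate also reaching that level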
Target sequence (P26447 whole entry, looked up): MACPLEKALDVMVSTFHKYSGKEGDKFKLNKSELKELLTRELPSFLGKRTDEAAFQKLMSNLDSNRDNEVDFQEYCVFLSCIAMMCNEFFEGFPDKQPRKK
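Material: S100A4 monomer (human). Medium: Calcium-containing HEPES buffer, pH 7.2. Probe or stimulus: labelled myosin peptide probe, 5 nM. Compound dosing: one concentration per compound. Timing: polarization read 5 min after assay mix addition, stable 5–60 min. Benchmarks: DMSO as neutral control, TFP as positive control.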
E-sel inducer: E-selectin induction on HUVECs; P16581; HUVEC E-selectin immunofluorescence imaging; normalized: neutral wells 0, TNF-alpha wells 100; activation, % at 7.58 µM; hit rate 0.37% among 260,000; AID 686992;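 active means mean E-selectin-positive cell signal at least 10% of the positive control, reached in at least 60% of replicates, without over 20% cell loss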
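Test system: HUVEC; input: 3,000 HUVEC/well; measured by: immunofluorescence imaging; read-out: % PE-positive cells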
miR122 inh: miR-122 inhibition in Huh7 cells; hit rate 0.3% among 340,000; activation (reporter increase), % at 12.5 µM; Huh7 miR-122 Renilla luciferase sensor, 48 h; neutral wells = 0, positive control = 100;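 active means mean replicate activation score at least 90 and every replicate individually at or above 90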;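 further: higher luciferase means less miR-122 activity so hits act as miR-122 inhibitors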
SIRT5 inh: inhibitors of human sirtuin-5 desuccinylase; Purified SirT5, succinyl-peptide AMC, trypsin-coupled fluorescence; AID 652115; Q9NXA8; inhibition, % at 15 µM; hit rate 1.1% among 330,000; in the data active means inhibition above about 15%
Target sequence (Q9NXA8 whole entry, looked up): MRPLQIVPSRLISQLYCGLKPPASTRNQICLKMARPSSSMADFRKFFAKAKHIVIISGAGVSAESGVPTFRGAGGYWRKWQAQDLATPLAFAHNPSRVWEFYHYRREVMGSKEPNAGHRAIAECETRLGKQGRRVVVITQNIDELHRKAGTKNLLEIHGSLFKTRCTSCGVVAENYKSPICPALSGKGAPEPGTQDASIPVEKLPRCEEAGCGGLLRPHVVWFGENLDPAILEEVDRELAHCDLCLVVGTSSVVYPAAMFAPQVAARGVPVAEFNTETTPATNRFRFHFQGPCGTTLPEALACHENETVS
FGF22 binding-1: shifts melting point of recombinant human FGF22 | Q9HCT0 | recombinant FGF22 thermal shift, SYPRO orange fluorescence; percent of sucrose octasulfate shift, DMSO zero | activity (Tm shift, normalised), % at 9.99 µM | hit rate 1.5% among 340,000;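 active means mean Tm shift, scaled 0 neutral to 100 positive control, at about 1.3% or above, every replicate too, limit read from the data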
FGF22 binding-2: FGF22 (human) binding in thermal shift. shares compounds with FGF22 binding-1. recombinant FGF22 thermal shift, SYPRO orange fluorescence. thermal shift activity, °C (ΔTm) at 38 µM. hit rate 2% among 1,000;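 active means fitted rise in melting shift crosses a set limit at or below the top valid dose tested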
SYPRO no-protein: compound-only SYPRO artifact for FGF22 binders; shares compounds with FGF22 binding-1; compound-only SYPRO orange thermal shift counter-screen, no protein; AC50, µM (highest dose often 38 µM); hit rate 2% among 1,000; AID 743019;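 active means rising signal whose fitted curve reaches the 0.54 level within the top valid dose, showing a melting point, actives reach about 13 µM in these data; inactive means the rest, including activity in the opposite direction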; further: value is where the raw curve crosses a fixed level and not half-maximal
* marks the source's active call; other numbers are inactive results; i = inactive; . = no result given; ! = not confirmed by another sample; [ ] = dose if it differs, or a comment.

SMILES	S100A4 MyoIIA	E-sel inducer	miR122 inh	SIRT5 inh	FGF22 binding-1	FGF22 binding-2	SYPRO no-protein
O=C(C[C@@H]1C=C[C@@H](NC(=O)c2ccc3c(c2)OCO3)[C@H](CO)O1)NCc1ccc(Oc2ccccc2)cc1	-4	1	.	7	0	.	.
Oc1ccc(-c2nnc(Nc3cccc(O)c3)c3ccccc23)cc1	9	.	.	12	1.9*	-0.14	i
CC(C)(C)Nc1nc(Cl)nc(NCCN2CCOCC2)n1	2	0	.	-7	0	.	.
C/C=C/c1ccc2c(c1)O[C@@H](CN(C)C(=O)C1CCC1)[C@@H](C)CN([C@@H](C)CO)S2(=O)=O	.	0	3[16.7 µM]	.	.	.	.
C[C@@H]1CN([C@H](C)CO)C(=O)c2cc(Br)cnc2O[C@@H]1CN(C)Cc1ccc(F)cc1	5	0	-1	2	21*!	0.098	i
C/C(=N\NC(=O)CNC(=O)c1ccncc1)c1ccc(C)cc1	0	.	.	0	1.6*	0.043	i
CO[C@H]1CN(C)C(=O)c2ccc(NC(=O)c3cnccn3)cc2OC[C@@H](C)N(C)C[C@H]1C	.	1	4[16.7 µM]	.	.	.	.
COc1ccccc1CNC(=O)C[C@H]1CC[C@@H]2[C@H](COC[C@H](O)CN2C(=O)Nc2ccc(Cl)cc2)O1	-3	0	-2[16.7 µM]	3	17*	-0.099	i
CC(C)C#Cc1ccc([C@@H]2[C@H](CO)N3C(=O)CN(C(=O)C4CCCCC4)C[C@@H]23)cc1	10	0	.	24*	1.2*	0.34	i
CO[C@@H]1CN(C)C(=O)c2ccc(NC(=O)NC(C)C)cc2OC[C@@H](C)N(C(=O)CC2CC2)C[C@H]1C	45	0	.	3	0	.	.
C[C@@H]1CN([C@@H](C)CO)C(=O)c2cc(C#CC3CCCC3)cnc2O[C@H]1CN(C)S(C)(=O)=O	-2	0	.	1	0	.	.
O=C(Nc1ccccc1)[C@H]1[C@H](CO)[C@H]2Cn3c(cccc3=O)[C@H]2N1C(=O)C1CCC1	9	0	-8[16.7 µM]	2	0	.	.
COc1ccc2c3c([nH]c2c1)[C@@H](CO)N(Cc1nccs1)CC31CN(C(=O)C2CCCC2)C1	-5	0	.	4	0	.	.
Cc1cc(C)c(C)c(S(=O)(=O)Nc2ccccc2C(=O)O)c1C	2	.	2	-4	1.4*	0.15	i
O=C(NCCCN1CCOCC1)[C@@H]1[C@@H](CO)[C@@H]2Cn3c(cccc3=O)[C@H]1N2C(=O)C1CCCCC1	-5	0	.	14	0	.	.
O=C(O)COc1ccc(NC(=O)c2cccs2)cc1	5	.	.	-1	0	.	.
O=C1C(Cl)=C(NS(=O)(=O)c2ccc([N+](=O)[O-])cc2)C(=O)c2ccccc21	-1	.	.	-2	1.9*	0.13	i
S=C(Nc1ccc(Cl)cc1)Nc1ccc2cn[nH]c2c1	5	.	.	.	1.9*	0.26	i
COc1ccc2cc(CCNC(=O)c3cc4ccccc4o3)c(=O)[nH]c2c1	-4	0	-7	0	1.8*	-0.059	i
CNC[C@@H]1Oc2ncc(-c3ccc(OC)cc3)cc2C(=O)N([C@@H](C)CO)C[C@H]1C	-5	-2	-2[16.7 µM]	5	0	.	.
C[C@H]1CN([C@@H](C)CO)C(=O)c2cccc(NC(=O)Nc3ccccc3)c2O[C@@H]1CN(C)Cc1ccc(C(F)(F)F)cc1	-3	1	73[16.7 µM]	0	-1	.	.
CCC(=O)N(C)C[C@H]1Oc2cc(C3=CCCCC3)ccc2S(=O)(=O)N([C@H](C)CO)C[C@@H]1C	.	-1	16[16.7 µM]	.	.	.	.
COc1cc(C(=S)N2CCOCC2)ccc1OC(=O)c1ccccc1	0	0	.	-1	0	.	.
N#C[C@H]1[C@@H](c2ccc(C3=CCCCC3)cc2)[C@@H](CO)N1S(=O)(=O)c1ccccc1	-3	2	.	4	1.9*	-0.2	i
